Laboratory results from ChEMBL document CHEMBL1146282, “Novel beta-lactam derivatives: potent and selective inhibitors of the chymotrypsin-like activity of the human 20S proteasome” (Bioorg Med Chem Lett, 2007).
pIC50: −log10 of the molar value. The source made the active and inactive calls. No cut-off for these calls is given here.

Legend:
[1] = Inhibition of chymotrypsin-like activity of human 20S proteasome
Method in brief: (§1)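 Human 20S proteasome purified in-house from blood, assayed in vitro with fluorogenic AMC peptides: Suc-Leu-Leu-Val-Tyr-AMC (chymotrypsin-like), Boc-Leu-Arg-Arg-AMC (trypsin-like), Z-Leu-Leu-Glu-AMC (post-glutamyl-peptide hydrolytic-like). Hydrolysis followed by fluorescence rise (ex 355/em 460 nm). IC50 taken from initial linear rates, as inhibitor concentration halving the proteasome-catalysed hydrolysis rate.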

Homo sapiens [2] = species on record: Homo sapiens; assay: Selectivity for chymotrypsin-like activity of human 20S proteasome over trypsin-like activity of human 20S proteasome
Homo sapiens [3] = species on record: Homo sapiens; assay: Selectivity for chymotrypsin-like activity of human 20S proteasome over post-glutamyl-peptide hydrolytic activity of human 20S proteasome
Homo sapiens [4] = species on record: Homo sapiens; assay: Inhibition of calpain at 25 uM
Homo sapiens [5] = species on record: Homo sapiens; assay: Inhibition of chymotrypsin at 25 uM
[6] = Inhibition of trypsin-like activity of human 20S proteasome; method in brief: as §1
Homo sapiens [7] = species on record: Homo sapiens; assay: Inhibition of thrombin at 25 uM
[8] = Inhibition of post-glutamyl-peptide hydrolytic activity of human 20S proteasome; method in brief: as §1
MDA-MB-435 = assay: Antiproliferative activity against human MDA-MB-435 cells by MTT assay; assay type: functional, cell-based
Method in brief: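 MDA-MB-435 human breast carcinoma cells grown in MEM with 10% FCS, penicillin/streptomycin, 4 mM L-glutamine, 1 mM sodium pyruvate, non-essential amino acids and 20 mM Hepes. Compound exposure for 24, 48 or 72 h. Proliferation read by MTT-based CellTiter96 assay.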

pIC50 [1]	Ratio (Homo sapiens [2])	Ratio (Homo sapiens [3])	Activity (Homo sapiens [4])	Activity (Homo sapiens [5])	pIC50 [6]	Activity (Homo sapiens [7])	pIC50 [8]	pIC50 (MDA-MB-435)	SMILES
6.55	–	–	–	–	–	–	–	–	COc1ccc(C[C@H](NC(=O)Cc2cccc(Oc3ccccc3)c2)C(=O)N[C@H](C(=O)N[C@@]2(Cc3ccccc3)CNC2=O)C(C)(C)C)c(OC)c1OC
8.40	–	–	–	–	–	–	–	–	COc1ccc(C[C@H](NC(=O)Cc2cccc(Oc3ccccc3)c2)C(=O)N[C@@H](C(=O)N[C@@]2(Cc3ccccc3)CNC2=O)C(C)(C)C)c(OC)c1OC
5.85	–	–	–	–	–	–	–	–	COc1ccc(C[C@H](NC(=O)OCc2ccccc2)C(=O)N[C@H](C(=O)N[C@@]2(Cc3ccccc3)CNC2=O)C(C)C)c(OC)c1OC
8.60	350	> 350	inactive	inactive	5.96	inactive	< 4.00	7.47	COc1ccc(C[C@H](NC(=O)Cc2cccc(Oc3ccccc3)c2)C(=O)N[C@H](C(=O)N[C@]2(CC(C)C)CNC2=O)C(C)C)c(OC)c1OC
7.70	350	> 350	inactive	inactive	–	inactive	< 4.70	5.92	CC(C)C[C@@]1(NC(=O)[C@@H](NC(=O)[C@H](Cc2ccccc2)NC(=O)Cc2cccc(Oc3ccccc3)c2)C(C)C)CNC1=O
8.30	–	–	–	–	–	–	–	–	COc1ccc(C[C@H](NC(=O)OCc2ccccc2)C(=O)N[C@H](C(=O)N[C@]2(Cc3ccccc3)CNC2=O)C(C)C)c(OC)c1OC
6.77	–	–	–	–	–	–	–	–	COc1ccc(C[C@H](NC(=O)Cc2cccc(Oc3ccccc3)c2)C(=O)N[C@H](C(=O)N[C@@]2(Cc3ccccc3)CNC2=O)C(C)C)c(OC)c1OC
8.85	350	> 350	inactive	inactive	4.72	inactive	< 4.70	7.49	COc1ccc(C[C@H](NC(=O)Cc2cccc(Oc3ccccc3)c2)C(=O)N[C@H](C(=O)N[C@]2(Cc3ccccc3)CNC2=O)C(C)C)c(OC)c1OC
4.42	–	–	–	–	–	–	–	–	CC(C)C[C@]1(NC(=O)[C@@H](NC(=O)[C@H](Cc2ccccc2)NC(=O)Cc2cccc(Oc3ccccc3)c2)C(C)C)CNC1=O
5.89	–	–	–	–	–	–	–	–	COc1ccc(C[C@H](NC(=O)Cc2cccc(Oc3ccccc3)c2)C(=O)N[C@H](C(=O)N[C@@]2(CC(C)C)CNC2=O)C(C)C)c(OC)c1OC
